Test results reported in the EternaBench riboswitch data.

Tested on: MS2 coat protein
Test: apparent Kd, MS2 coat protein; higher = weaker binding; RNA-MaP array
Procedure, shortened: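 Apparent Kd is the median of per-cluster binding-curve fits for designed RNAs transcribed from sequenced DNA templates on an Illumina sequencing chip. The RNAs were incubated at room temperature with fluorescently labeled MS2 coat protein at 1.5 nM to 3 μM, with or without input ligand, and designs measured on fewer than 10 clusters were excluded.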

[1] = designed as: ON switch for theophylline, no ligand
[2] = ligand present: theophylline, designed as: ON switch for theophylline
[3] = designed as: OFF switch for flavin mononucleotide, no ligand
[4] = ligand present: flavin mononucleotide, designed as: OFF switch for flavin mononucleotide
[5] = designed as: ON switch for tryptophan, no ligand
[6] = ligand present: tryptophan, designed as: ON switch for tryptophan
[7] = designed as: ON switch for flavin mononucleotide, no ligand
[8] = ligand present: flavin mononucleotide, designed as: ON switch for flavin mononucleotide

| Sequence | apparent Kd [3] [nM] | apparent Kd [4] [nM] | further results |
| --- | --- | --- | --- |
| GGAGGCCUUAGGGAUACCAGCUAAGUUGAGUACAUGAGGAUCACCCAUGUGUUCCCAGAGAGCCCUUGGCAGCCCUCAUCCGUUC |  |  | apparent Kd [1]: 11.6 nM; apparent Kd [2]: 10.8 nM |
| GGCCUUUCGGUAAGGAUAUCCCUCCGCGCAGAUUGGGAGAAGGUACAUGAGGAUCACCCAUGUUUUAUGGCUGC | 9.4 | 10.8 |  |
| GGCGACAUGAGGAUCACCCAUGUGACACCUCGAGGACCGGUACGGCCGCCACUCGUAACCUGCACUAUAGCUACCACGAUUAGCC |  |  | apparent Kd [5]: 193 nM; apparent Kd [6]: 42.4 nM |
| GGCGGGAGAAUAGGAUAUUCCGGUAAUCGACAUGAGGAUCACCCAUGUACCGUUCAACCGAUACCGAAGAAGGAUUAUAAGCCU |  |  | apparent Kd [7]: 16.6 nM; apparent Kd [8]: 13.8 nM |
| GGGCCACCUCUAACAUGAGGAUCACCCAUGUUCGUCGGUUCCGAGGAUAUGUCUAGACGUAACGGACAGAAGGCGGUCCGGCUG | 26.2 | 81 |  |
| GGGCGACUAGGAUAUACAGGAAGUUAAUGAGUGUCAAAGAAACAUGAGGAUCACCCAUGUAGAAGGAGUGCUAU | 11.2 | 12.6 |  |
| GUAACUCAGGUCAGGAUAUUCGAGUAAGGGAAAACGAAGAAGGGACAUGAGGAUCACCCAUGUAACACGACUAU | 18.1 | 86.3 |  |
| GUAAGACAUGAGGAUCACCCAUGUGUCGAUACCAGCCCUGCCUCUGGCCCUUGGCAGCGACUCGCACACCUCGCACUGCACAAGU |  |  | apparent Kd [1]: 54.9 nM; apparent Kd [2]: 73.2 nM |
| GUAGGUUGCCAAGGAUAUGCGGGUACUCUUCCGAAACAUGAGGAUCACCCAUGUACUCUCCUGUAGCAGAAGGUGGCUUGGUGA | 493 | 269 |  |
| GUAUAUACAUAGGAUAUGUCGGCCGGUUAUGCAACAGAAGGAUGUACAUGAGGAUCACCCAUGUCAAUUGGGAG | 74.6 | 220 |  |
| GUAUCGGUUGAGAAGGCGGCGGAGACAUAACUUGGUCCCAACAUGAGGAUCACCCAUGUUAAAUCCGAGGAUAUCAACAAAGCC | 6.84 | 18.9 |  |
| GUAUUCAUGACGGCCGCCACUGCAAGCCUCCUCAUGGCAGAUUGACAUGAGGAUCACCCAUGUCUCAGGACCGGGUCUGGCAUCC |  |  | apparent Kd [5]: 188 nM; apparent Kd [6]: 171 nM |
| GUCCUACAUGAGGAUCACCCAUGUGGUCGUGGUAUAGGAUAUUAGGACUUUGUAAUCAGUUAAGAAGGAUAUCACU |  |  | apparent Kd [7]: 60.1 nM; apparent Kd [8]: 17.4 nM |
| GUCCUCGACACGGCCGCCACUGGCUCGCCUGUUGGCGCCGACCCACAUGAGGAUCACCCAUGUUCCAGGACCGGGUGUCACAGCA |  |  | apparent Kd [5]: 224 nM; apparent Kd [6]: 157 nM |
| GUCGUAGGCUAAGGAUAUAGUGAAAGAGUGAAGGCCUGAUCAGACAUGAGGAUCACCCAUGUGAACUAGAAGGUAGGCAAGGCU | 13.5 | 12.5 |  |
| GUGAUACAUGAGGAUCACCCAUGUUAAGGUCUUGCAGGAUAUCCAGAACUCGAGAUAGAUGGAGAAGGGCAUGCAU |  |  | apparent Kd [7]: 12.6 nM; apparent Kd [8]: 9.76 nM |
| GUGGACAUGAGGAUCACCCAUGUAAGUCGGCGAGGACCGGUACGGCCGCCACUCGUGUUCUGUCUCAGCUCAAACGUAGCCGGAA |  |  | apparent Kd [5]: 36.3 nM; apparent Kd [6]: 17.9 nM |
| GUGUUACAUGAGGAUCACCCAUGUGUCUGAUGUCAAGGAUAUGACUCUUCCUUCACAAAGUCAGAAGGUGAUAUCA |  |  | apparent Kd [7]: 66.2 nM; apparent Kd [8]: 12.8 nM |
| GUUUCCUCAGGAUAUUACUGCCGGGACAUGAGGAUCACCCAUGUGGCCUCCGUAAGGCUAUAAGAAGGGAGGCGUC | 111 | 157 |  |
| UAAAUGUUUUAGAAGGGAUAAUGCGGCAUUGAAUCAGGAUAUAAAGCUAUAAACACAUGAGGAUCACCCAUGUCCCAGGUUAAA |  |  | apparent Kd [7]: 477 nM; apparent Kd [8]: 143 nM |
| UAAGCACAUGAGGAUCACCCAUGUAAGGAUAUCCGAUCAUGCAAUCCGGAGAUCACAAGGAGAAGGUACAUGCA | 29.6 | 33.3 |  |

| Sequence | apparent Kd [3] [nM] | apparent Kd [4] [nM] | further results |
| --- | --- | --- | --- |
| UAAGGACUUAUAGGAUAUGCAAACAUGAGGAUCACCCAUGUGAACCACGAAAUGACGCAGAAUAAGCAGAAGGAUAGUACGUAC |  |  | apparent Kd [7]: 32.7 nM; apparent Kd [8]: 25.5 nM |
| UAAUACCAUACAGGAUAUACUUAGCCCAAAACAUGAGGAUCACCCAUGUAUUGGAGUCCUCGGCGGUAGAAGGGUACAGAAAGA | 19.5 | 16.4 |  |
| UAAUUAACGUAGAAGGAAUCCCAUCCGUUGCAAUUAGGAUAUACGUUCCCUCGAACAUGAGGAUCACCCAUGUGGCAACCAUAU | 14.7 | 13.8 |  |
| UACAUGAGGAUCACCCAUGUGUGUAGCUAUUACUGUUACAUCUAGGAUAUGUCGGGAACUCAACAACAGAAGGAGAUAGAAGGA |  |  | apparent Kd [7]: 48.8 nM; apparent Kd [8]: 33.8 nM |
| UACCCAUUAGAGAAGGUUGACGCCCUAGUUGUCAAAGGAUAUCUCCUCGAGGCUACACAUGAGGAUCACCCAUGUUCACAGGUC | 9.35 | 8.92 |  |
| UACUCAAGAGUAAGGAUAUAGAACCAAAUAGCGGACUAGAAGGUACAUGAGGAUCACCCAUGUCAAAGACAGAA | 7.44 | 7.19 |  |
| UAGAAACUCGUAAGGAUAUCCGAAGAGAAAAUGAGGGAGAAGGUACAUGAGGAUCACCCAUGUAUGAAAUGGAC | 7.64 | 7.98 |  |
| UAGAAAUCCUUGCAGGAUAUGUUGGAGUCUACAUGAGGAUCACCCAUGUUUAGUAGCAGGCGACGACAGAAGGGCAAUCUCAUGAU |  |  | apparent Kd [7]: 23.6 nM; apparent Kd [8]: 9.18 nM |
| UAGAUCCCAGUCAGGAUAUCCAGGGAGAAUAGGAGGGAGAAGGGACAUGAGGAUCACCCAUGUAUGCGACUACC | 7.91 | 8.92 |  |
| UAGGUUAGGUAGAAGGGCAAGUAAUUCCACAUGAGGAUCACCCAUGUUCCUGUUUGGGAGGCUGUGCAGGAUAUACGAAAAUAA | 117 | 153 |  |
| UAGUAAACCGCAGGAUAUCCAACUUGGGCACCAGGAGAAGGGCGAUUAACAUGAGGAUCACCCAUGUAUUCGGAGAGCUUACCU |  |  | apparent Kd [7]: 10.4 nM; apparent Kd [8]: 9.18 nM |
| UAGUAACAUGAGGAUCACCCAUGUCCGGAUACCAGACAUAUACCAGUCCCUUGGCAGCCGCCAGUUAAAAUCUAACACAAAAGUU |  |  | apparent Kd [1]: 46.2 nM; apparent Kd [2]: 21.5 nM |
| UAUGUAUAGAAGGAUAUCUAAUUACGCCCGAUAAGAGAAGGUCUGACAUGAGGAUCACCCAUGUUAUGGGAGGC | 18.1 | 23.3 |  |
| UAUUGGAUAGGAUAUACAUGAGGAUCACCCAUGUUUUCAUUGGACGAGGACGCUCUUCGUAGAAGGAUCGGCUA | 10.8 | 10.2 |  |
| UCAACAUGAGGAUCACCCAUGUCAUCGGCGUUCUCAGACACUAGAAGGAACAGGCGUAUCUGCGGUUAGGAUAUAGACACACAU | 31.3 | 31 |  |
| UCAAGGUCAGGAUAUUUAUACAGUCGAUUACGAGGAUGUCGAAAGAAGGGACAUGAGGAUCACCCAUGUGGUAC | 43 | 57.7 |  |
| UCCACGGACCAAGGAUAUCCACAGUGAACCAGAGGAGAAGGUGGGAAUUACAUGAGGAUCACCCAUGUACGGGAUCUCCUGUAU |  |  | apparent Kd [7]: 47.5 nM; apparent Kd [8]: 41.7 nM |
| UCCCAGCAAGGAUAUACAUGAAAAGGUAAAGAAGAAAAGAAACAUGAGGAUCACCCAUGUAGAAGGUGCAAGAG | 15.5 | 18.4 |  |
| UCUCAUCAGUAGAAGGGCAGACCCUAACAAGGUGCAGGAUAUACUCUAAGUCCUACAUGAGGAUCACCCAUGUCAUAUAUCGGG | 323 | 196 |  |
| UCUGGUUGAGGAUAUACAUGAGGAUCACCCAUGUCACCUAGCAAAGUAGAGAGUAAGUGUAGAAGGCAACCUUU | 15.6 | 18.9 |  |
| UCUGUGAUUCAAGGAUAUAAGUCGAGUGCUUGCUUAGAAGGUGACGAACAUGAGGAUCACCCAUGUGCUUUAUUCUUAUGCAUC | 29.2 | 25.6 |  |
